Consider 9 compounds from ChEMBL document CHEMBL1131023, “Identification of a dihydropyridine as a potent alpha1a adrenoceptor-selective antagonist that inhibits phenylephrine-induced contraction of the human prostate” (J Med Chem, 1998).

For experiment [1], the target named is T1, Alpha-1D adrenergic receptor (Homo sapiens, UniProt P25100).
T1 sequence (P25100 whole entry): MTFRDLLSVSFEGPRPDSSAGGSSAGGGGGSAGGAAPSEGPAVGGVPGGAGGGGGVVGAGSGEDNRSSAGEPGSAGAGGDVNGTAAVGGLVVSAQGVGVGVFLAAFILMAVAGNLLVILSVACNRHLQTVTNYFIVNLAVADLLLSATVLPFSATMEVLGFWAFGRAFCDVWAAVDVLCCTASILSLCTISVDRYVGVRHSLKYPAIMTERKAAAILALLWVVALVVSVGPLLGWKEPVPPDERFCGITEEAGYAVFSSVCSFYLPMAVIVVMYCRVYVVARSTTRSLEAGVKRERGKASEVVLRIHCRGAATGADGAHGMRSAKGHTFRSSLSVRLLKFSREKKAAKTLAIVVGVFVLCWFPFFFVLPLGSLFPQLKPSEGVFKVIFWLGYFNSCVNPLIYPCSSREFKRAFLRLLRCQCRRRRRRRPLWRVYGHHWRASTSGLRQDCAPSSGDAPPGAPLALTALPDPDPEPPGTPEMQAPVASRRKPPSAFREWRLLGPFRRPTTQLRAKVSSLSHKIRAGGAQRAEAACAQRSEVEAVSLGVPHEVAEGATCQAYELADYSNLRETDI
The experiment is described as follows: Binding affinity determined by displacement of [3H]prazosin from alpha-1D adrenergic receptor. The method in brief: (§1)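 Radioligand displacement binding at the cloned receptor, incubated for 30 min.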
A general note: In a radioligand displacement assay an active substance lowers the binding of a labelled ligand.

In experiment [2] the target is T2, Alpha-2A adrenergic receptor (Homo sapiens, UniProt P08913).
T2 sequence (P08913 whole entry): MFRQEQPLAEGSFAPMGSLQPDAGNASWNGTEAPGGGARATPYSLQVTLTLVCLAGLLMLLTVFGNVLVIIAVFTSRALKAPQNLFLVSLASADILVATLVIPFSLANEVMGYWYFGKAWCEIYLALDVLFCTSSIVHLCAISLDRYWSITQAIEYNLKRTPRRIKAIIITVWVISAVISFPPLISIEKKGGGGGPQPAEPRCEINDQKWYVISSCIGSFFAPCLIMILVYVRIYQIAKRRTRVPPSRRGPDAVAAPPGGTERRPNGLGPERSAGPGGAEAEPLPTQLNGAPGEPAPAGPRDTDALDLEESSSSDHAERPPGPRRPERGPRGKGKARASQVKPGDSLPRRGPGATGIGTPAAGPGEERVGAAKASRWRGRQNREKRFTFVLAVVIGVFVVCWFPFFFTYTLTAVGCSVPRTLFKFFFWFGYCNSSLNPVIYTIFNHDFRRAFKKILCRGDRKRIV
The experiment is described as follows: Binding affinity determined by displacement of [3H]rauwolscine from alpha-2A adrenergic receptor. The method in brief:
as §1

Experiment [3] has as its target T3, Alpha-1A adrenergic receptor (Homo sapiens, UniProt P35348).
T3 sequence (P35348 whole entry): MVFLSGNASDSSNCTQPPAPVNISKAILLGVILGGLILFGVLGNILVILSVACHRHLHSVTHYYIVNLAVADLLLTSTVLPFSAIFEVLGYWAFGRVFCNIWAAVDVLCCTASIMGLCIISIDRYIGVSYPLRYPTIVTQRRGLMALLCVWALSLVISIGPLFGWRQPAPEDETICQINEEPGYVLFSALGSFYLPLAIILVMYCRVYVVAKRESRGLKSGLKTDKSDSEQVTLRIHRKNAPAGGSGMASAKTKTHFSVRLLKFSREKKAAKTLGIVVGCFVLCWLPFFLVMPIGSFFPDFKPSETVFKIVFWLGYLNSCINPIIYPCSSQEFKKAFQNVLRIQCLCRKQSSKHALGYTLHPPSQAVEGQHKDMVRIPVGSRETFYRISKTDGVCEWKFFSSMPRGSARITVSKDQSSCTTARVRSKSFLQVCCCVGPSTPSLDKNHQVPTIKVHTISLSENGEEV
The experiment is described as follows: Binding affinity determined by displacement of [3H]prazosin from alpha-1A adrenergic receptor.

Experiment [4] has as its target T4, Alpha-2B adrenergic receptor (Homo sapiens, UniProt P18089).
T4 sequence (P18089 whole entry): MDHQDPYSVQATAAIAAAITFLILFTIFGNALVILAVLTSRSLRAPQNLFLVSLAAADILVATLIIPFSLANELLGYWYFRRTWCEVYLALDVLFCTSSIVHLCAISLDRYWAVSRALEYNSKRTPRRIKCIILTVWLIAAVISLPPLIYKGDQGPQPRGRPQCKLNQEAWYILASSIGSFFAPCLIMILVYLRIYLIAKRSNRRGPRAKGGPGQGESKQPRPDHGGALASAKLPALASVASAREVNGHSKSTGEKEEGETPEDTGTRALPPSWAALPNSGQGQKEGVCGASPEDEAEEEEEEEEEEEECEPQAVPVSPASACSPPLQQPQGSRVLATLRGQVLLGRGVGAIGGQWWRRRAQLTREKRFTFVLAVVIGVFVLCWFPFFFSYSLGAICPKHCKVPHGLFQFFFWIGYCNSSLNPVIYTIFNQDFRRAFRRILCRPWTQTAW
The experiment is described as follows: Binding affinity determined by displacement of [3H]rauwolscine from alpha-2B adrenergic receptor.

Experiment [5] concerns the target T5, Alpha-1B adrenergic receptor (Homo sapiens, UniProt P35368).
T5 sequence (P35368 whole entry): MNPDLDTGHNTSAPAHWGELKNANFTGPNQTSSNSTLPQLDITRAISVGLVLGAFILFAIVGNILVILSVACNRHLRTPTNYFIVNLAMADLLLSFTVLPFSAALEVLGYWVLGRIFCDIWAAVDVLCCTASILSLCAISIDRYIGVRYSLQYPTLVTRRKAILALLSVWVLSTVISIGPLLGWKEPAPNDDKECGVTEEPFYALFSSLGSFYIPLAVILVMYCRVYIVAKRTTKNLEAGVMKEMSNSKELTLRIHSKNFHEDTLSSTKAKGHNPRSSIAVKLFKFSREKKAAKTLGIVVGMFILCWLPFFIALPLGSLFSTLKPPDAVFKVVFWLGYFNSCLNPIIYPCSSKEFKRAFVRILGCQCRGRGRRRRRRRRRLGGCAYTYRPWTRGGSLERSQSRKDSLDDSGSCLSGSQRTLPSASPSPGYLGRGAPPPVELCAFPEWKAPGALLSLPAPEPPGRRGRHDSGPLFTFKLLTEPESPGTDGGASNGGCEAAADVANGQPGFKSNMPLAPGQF
The experiment is described as follows: Binding affinity determined by displacement of [3H]prazosin from alpha-1B adrenergic receptor.

The target of experiment [6] is T6, Alpha-2C adrenergic receptor (Homo sapiens, UniProt P18825).
T6 sequence (P18825 whole entry): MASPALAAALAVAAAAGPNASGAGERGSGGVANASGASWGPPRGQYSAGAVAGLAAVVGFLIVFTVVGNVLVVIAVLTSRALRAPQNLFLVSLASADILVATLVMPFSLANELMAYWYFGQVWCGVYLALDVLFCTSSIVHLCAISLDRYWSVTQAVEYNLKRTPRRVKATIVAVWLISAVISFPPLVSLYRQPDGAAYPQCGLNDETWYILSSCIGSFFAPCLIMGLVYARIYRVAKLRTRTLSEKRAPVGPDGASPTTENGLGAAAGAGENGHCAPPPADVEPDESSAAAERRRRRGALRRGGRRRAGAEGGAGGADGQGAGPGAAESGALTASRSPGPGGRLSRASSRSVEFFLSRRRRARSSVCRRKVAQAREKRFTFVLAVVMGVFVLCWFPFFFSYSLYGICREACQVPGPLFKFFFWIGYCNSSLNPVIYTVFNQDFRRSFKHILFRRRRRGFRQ
The experiment is described as follows: Binding affinity assayed by displacement of [3H]rauwolscine from human alpha-2C adrenergic receptor. Summed up:
as §1

Experiment [7] deals with Voltage-gated L-type calcium channel (Rattus norvegicus, UniProt P22002+Q02485+P27732). The experiment is described as follows: Binding affinity at the L-type [Ca2+] channel from rat brain homogenate by [3H]nitrendipine displacement. The class given is tissue-based.

As usually defined, the Ki is a measure of affinity in units of concentration, obtained from inhibition or displacement. Low readings indicate higher affinity, high ones lower affinity.

Where only a bound is given, the exact number is not on record here.

Take `CO/C(O)=C1\C(C)=NC(C)=C(C(=O)NCCCN2CCC(c3ccccc3)(c3ccccc3)CC2)C1c1ccc(Cl)c(Cl)c1` (stereo not drawn): the Ki in experiment [1] was 324 nM; in experiment [2] it was 912 nM; in experiment [3], 1.86 nM; in experiment [4], 1260 nM; in experiment [5] it was 115 nM; in experiment [6] it was 158 nM. The “Log Ki” value in experiment [7] is less than -6.
As for `CO/C(O)=C1\C(C)=NC(C)=C(C(=O)NCCCCN2CCC(c3ccccc3)(c3ccccc3)CC2)C1c1ccc([N+](=O)[O-])cc1` (stereo not drawn), the Ki in experiment [1] is 331 nM; in experiment [2] it was 646 nM; in experiment [3], 14.8 nM; in experiment [4], 372 nM; in experiment [5], 135 nM; in experiment [6], 282 nM. Also, the “Log Ki” value in experiment [7] was less than -6.
In the case of `CC(=O)C1=C(C)NC(C)=C(C(=O)NCCCN2CCC(c3ccccc3)(c3ccccc3)CC2)C1c1ccc2c(c1)OCO2` (stereo not drawn), the Ki in experiment [1] was 457 nM; in experiment [2], 955 nM; in experiment [3], 8.91 nM; in experiment [4], 380 nM; in experiment [5] it was 380 nM; in experiment [6] it was 407 nM. Further, in experiment [7], the “Log Ki” value is less than -6.
As for `CC1=C(C#N)C(c2ccc([N+](=O)[O-])cc2)C(C(=O)NCCCN2CCC(c3ccccc3)(c3ccccc3)CC2)=C(C)N1` (stereo not drawn), the Ki is 437 nM in experiment [1]; 631 nM in experiment [2]; 56.2 nM in experiment [3]; 832 nM in experiment [4]; 166 nM in experiment [5]; 479 nM in experiment [6]. The “Log Ki” value in experiment [7] is recorded as less than -6.
Turning to `CO/C(O)=C1\C(C)=NC(C)=C(C(=O)NCCCN2CCC(c3ccccc3)CC2)C1c1ccc([N+](=O)[O-])cc1` (stereo not drawn), the inhibition constant Ki is 66.1 nM in experiment [1]; 275 nM in experiment [2]; 0.229 nM in experiment [3]; 219 nM in experiment [4]; 13.5 nM in experiment [5]; 81.3 nM in experiment [6]. Further, the “Log Ki” value in experiment [7] is on record as less than -6.
For the compound `CC1=C(C(N)=O)C(c2ccc3c(c2)OCO3)C(C(=O)NCCCN2CCC(c3ccccc3)(c3ccccc3)CC2)=C(C)N1` (stereo not drawn), the Ki is 1150 nM in experiment [1]; 501 nM in experiment [2]; 8.71 nM in experiment [3]; 204 nM in experiment [4]; 1170 nM in experiment [5]; 724 nM in experiment [6]. Besides, in experiment [7], the “Log Ki” value was less than -6.
As to `CO/C(O)=C1\C(C)=NC(C)=C(C(=O)NCCN2CCC(c3ccccc3)(c3ccccc3)CC2)C1c1ccc([N+](=O)[O-])cc1` (stereo not drawn), the Ki in experiment [1] is 1150 nM; in experiment [2], 447 nM; in experiment [3], 8.71 nM; in experiment [4], 513 nM; in experiment [5], 77.6 nM; in experiment [6] it was 245 nM. In experiment [7], the “Log Ki” value was less than -6.
Regarding `CO/C(O)=C1\C(C)=NC(C)=C(C(=O)NCCCN2CCC(c3ccccc3)(c3ccccc3)CC2)C1c1ccc([N+](=O)[O-])c(OC)c1` (stereo not drawn), the inhibitory constant (Ki) in experiment [1] was 316 nM; in experiment [2], 631 nM; in experiment [3], 1.48 nM; in experiment [4], 575 nM; in experiment [5] it was 162 nM; in experiment [6], 398 nM. Also, the “Log Ki” value in experiment [7] is less than -6.
Take `CO/C(O)=C1\C(C)=NC(C)=C(C(=O)NCCCN2CCC(c3ccccc3)(c3ccccc3)CC2)C1c1ccc(C#N)cc1` (stereo not drawn): the inhibition constant Ki in experiment [1] is 380 nM; in experiment [2] it was 759 nM; in experiment [3], 1.82 nM; in experiment [4], 1260 nM; in experiment [5], 151 nM; in experiment [6], 871 nM. Also, in experiment [7], the “Log Ki” value is less than -6.
